One data set relates to A549 cells. The data set can be described thus: MTT toxicity in A549 cells with added BSA. It is filed as cell-based, human. The note with it: BSA 0.6 mM. Put shortly:
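MTT viability assay in human A549 alveolar adenocarcinoma cells with added BSA (0.6 mM). Test compounds were tested under non-illuminated and illuminated conditions. Percent viability was plotted against concentration. IC50 was fitted by four-parameter nonlinear regression, only where viability fell by at least 50%.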

The next data set has as its system HUVECs. The data set can be described thus: MTT cytotoxicity in normal human cells. It is filed as cell-based. The note with it: up to 100 μM.
Data set [1] deals with RAW 264.7 murine macrophage cells. The data set is described as follows: MTT cytotoxicity in RAW 264.7 cells with added BSA. It is filed as cell-based. Put shortly:
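MTT viability assay in murine RAW 264.7 macrophages with added bovine serum albumin. Test compounds were screened under both non-illuminated and illuminated conditions.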

Data set [2] concerns TNF-α. The data set is described as follows: Suppression of LPS-induced TNF-α production in RAW 264.7 cells. It is filed as cell-based, murine. The note with it: BSA 0.6 mM; for effect on TNF-α: LPS 1 μg/mL. A digest of the protocol: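 RAW 264.7 murine macrophages with added BSA (0.6 mM) and test compound, kept either illuminated or dark. Plates were then treated with LPS (1 μg/mL final) for 1 h. TNF-α in each well's supernatant was measured by commercial ELISA. Means ± SEM from three independent experiments. Two-way ANOVA with Tukey post hoc tests against the LPS control and illuminated versus dark.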

Data set [3] has as its target T1, bovine serum albumin (Bos taurus, UniProt P02769). The data set is described as follows: Bovine serum albumin binding by tryptophan fluorescence quenching.
The test system of data set [4] is TNF-α. The note with it: RAW 264.7 murine macrophages; cited from earlier work.
The target in data set [5] is T1, bovine serum albumin. The note with it: 22 °C, cited from earlier work.
[6] abbreviates: read-out: IC50 A549, non-illuminated.
The mark [7] stands for this setting: read-out: IC50 RAW 264.7, non-illuminated.

“And” between values parts separate entries of the source, which are not always exact repeats. Equal values may be shown once. Read-outs that look alike come from different tables or passages of the source.

T1 sequence (P02769 25-607): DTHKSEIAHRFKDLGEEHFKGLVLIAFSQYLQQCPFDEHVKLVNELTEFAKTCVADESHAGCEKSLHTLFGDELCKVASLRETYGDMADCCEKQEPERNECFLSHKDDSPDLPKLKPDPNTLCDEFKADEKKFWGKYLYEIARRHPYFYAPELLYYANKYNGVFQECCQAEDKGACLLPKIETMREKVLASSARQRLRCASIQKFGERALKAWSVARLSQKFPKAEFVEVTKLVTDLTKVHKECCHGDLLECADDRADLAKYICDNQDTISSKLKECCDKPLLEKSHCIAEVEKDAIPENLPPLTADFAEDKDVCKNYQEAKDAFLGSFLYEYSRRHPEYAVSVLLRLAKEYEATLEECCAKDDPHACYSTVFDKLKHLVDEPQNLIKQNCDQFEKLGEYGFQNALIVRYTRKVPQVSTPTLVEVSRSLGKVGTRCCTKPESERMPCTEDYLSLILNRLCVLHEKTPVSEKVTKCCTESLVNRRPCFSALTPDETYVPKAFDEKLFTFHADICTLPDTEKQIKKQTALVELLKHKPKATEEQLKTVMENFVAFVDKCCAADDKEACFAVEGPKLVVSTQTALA

The IC50 is the concentration that inhibits the measured activity by half. For the molecule 3-hydroxybenzo[g]quinolone [Compound 1], the figures for the IC50 (with A549 cells (setting [6]); in data set [1] (setting [7])) were more than 100 µM and 40.2 ± 1.44 µM, respectively. For the same molecule, the cell viability result with HUVECs is on record as “greater than 50%”. For the same molecule, the TNF-α level entry in the data set on TNF-α [2] (80 nM, illuminated (blue LED array, 1 hr), LPS 1 μg/mL 1 h) is recorded as “almost completely suppressed”. Also, the “effect on TNF-α” value in the data set on TNF-α [2] (non-illuminated) is reported as “dose-dependent decrease”. Also, on bovine serum albumin [3] (22 °C, 4% DMSO:Tris buffer pH 7.4, 0.1 M NaCl), the “KSV (binding constant with BSA)” value was determined as 2.9e+06 M⁻¹. For the same molecule, the “Ka (ibuprofen)” value on bovine serum albumin [3] (22 °C, in the presence of ibuprofen (Site II)) was 980000 M⁻¹. For the same molecule, the “Ka (warfarin)” value at bovine serum albumin [3] (22 °C, in the presence of warfarin (Site I)) is 610000 M⁻¹. In addition, on bovine serum albumin [3] (relative to Flav-1), the “fold stronger binding to BSA than Flav-1” value is “approximately 900 fold”.

In the case of `NCC(=O)O.[C-]#[O+].[C-]#[O+].[C-]#[O+].[Cl][Ru]` [CORM-3], the “concentration at which effects on TNF-α expression start” value in the data set on TNF-α [4] was 10 µM.

Regarding `O=C(Nc1cc2ccccc2cc1C(=O)O)c1ccccc1` [Compound 3, 3-(benzoylamino)-2-naphthalenecarboxylic acid], the IC50 is more than 100 µM in the data set on A549 cells (Homo sapiens, A549, read-out: IC50 A549, non-illuminated); more than 100 µM with A549 cells (setting [6]); more than 100 µM in data set [1] (Mus musculus, RAW264.7, read-out: IC50 RAW 264.7, non-illuminated); more than 100 µM in data set [1] (setting [7]). In addition, the “IC50 A549 (illuminated)” value with A549 cells (visible light illumination (in situ CO release)) is listed as “non-toxic”. Moreover, in the data set with TNF-α [2] (illuminated), the “effect on TNF-α” value was “lack of any effect”.

For the molecule `O=c1c(O)c(-c2ccccc2)oc2cc3ccccc3cc12` [Flav-1, 3-hydroxybenzo[g]flavone, reference compound], the “Ka (ibuprofen)” value on bovine serum albumin [5] (in the presence of ibuprofen) is 2600 M⁻¹. In addition, the “Ka (warfarin)” value on bovine serum albumin [5] (in the presence of warfarin) is 360 M⁻¹. In addition, the IC50 in the data set on A549 cells (setting [6]) is 82 µM and 81.9 µM; in data set [1] (setting [7]), more than 100 µM. Also, in the data set on HUVECs, the cell viability entry is given as “greater than 50%”. Moreover, the “IC50 RAW 264.7” value in data set [1] (non-illuminated) is “nontoxic”.

On to “BSA-Ru(CO)2 conjugate: adduct formed by albumin binding of CORM-3”, for which the “concentration at which effects on TNF-α expression start” value in the data set with TNF-α [4] was 4.5 µM.

Source of the values: article PMC6336391 (Journal of the American Chemical Society, 2018).
